Data as given in PMC4834983 (Journal of medicinal chemistry, 2015).

Key:
pYStat3 = experiment: Immunoblotting of pStat3 in treated U251MG cells; assay type: cell-based, human; details: for effect on pStat3 in treated tumor cells: 5 μM, glioma cells, immunoblotting
How it was run: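 Whole-cell lysates from U251MG cells given test compound at 5 μM for 0–24 h, or at 0–5 μM for 2 h. Immunoblotted for pY705Stat3 and total Stat3, with GAPDH as loading reference.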

Stat3:Stat3 = Stat3:Stat3 (Mus musculus, UniProt P42227); experiment: Cell-free EMSA, nuclear extracts pre-incubated with compound, hSIE probe; assay type: biochemical; details: for Stat3:Stat3/DNA-binding activity (complexation), cell-free EMSA: 5 μM, 30 min pre-incubation, NIH3T3/v-Src nuclear extracts
Chain of Stat3:Stat3 (P42227 2-770 limits assumed): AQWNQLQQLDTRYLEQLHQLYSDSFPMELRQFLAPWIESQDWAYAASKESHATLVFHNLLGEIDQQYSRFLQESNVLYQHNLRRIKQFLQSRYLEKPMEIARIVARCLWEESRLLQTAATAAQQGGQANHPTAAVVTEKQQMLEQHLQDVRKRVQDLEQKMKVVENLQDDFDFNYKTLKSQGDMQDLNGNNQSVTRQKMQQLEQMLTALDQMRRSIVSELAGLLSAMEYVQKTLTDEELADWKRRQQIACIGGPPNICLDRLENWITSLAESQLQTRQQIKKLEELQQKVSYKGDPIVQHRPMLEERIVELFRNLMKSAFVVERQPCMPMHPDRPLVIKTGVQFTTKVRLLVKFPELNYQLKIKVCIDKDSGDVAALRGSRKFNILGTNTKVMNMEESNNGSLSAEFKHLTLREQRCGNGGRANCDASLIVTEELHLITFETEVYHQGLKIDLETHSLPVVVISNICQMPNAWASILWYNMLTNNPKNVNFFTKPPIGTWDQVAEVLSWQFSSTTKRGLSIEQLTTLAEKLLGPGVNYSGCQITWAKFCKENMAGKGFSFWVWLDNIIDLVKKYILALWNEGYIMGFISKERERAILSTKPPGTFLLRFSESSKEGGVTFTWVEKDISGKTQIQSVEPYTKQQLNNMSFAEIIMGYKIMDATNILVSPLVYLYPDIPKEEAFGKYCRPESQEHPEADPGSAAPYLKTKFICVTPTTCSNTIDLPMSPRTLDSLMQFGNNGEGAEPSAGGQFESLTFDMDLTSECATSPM

U251MG cells = experiment: CyQuant cell proliferation assay; assay type: cell-based, human; details: for activity against U251MG cell growth: 5 μM; for IC50: Homo sapiens, U-251, 72 h, read-out: IC50 cell proliferation U251MG
How it was run: (§1)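 CyQuant DNA-dye proliferation assay on cultured cells after 72 h exposure to test compound. Viability expressed relative to DMSO-treated control cells.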

MDA-MB-231 cells = experiment: CyQuant cell proliferation assay; assay type: cell-based, human; details: for effect on MDA-MB-231 cell growth: 5 μM
How it was run: as §1

Stat3 = Stat3 DNA-binding activity/EMSA of nuclear extracts from treated glioma cells; assay type: cell-based, human; details: for effect on Stat3 DNA-binding activity in treated tumor cells: 5 μM, glioma cells, EMSA; for IC50: Homo sapiens, U-251, read-out: IC50 Stat3 DNA-binding activity in treated cells
SF295 cells = experiment: CyQuant cell proliferation assay; assay type: cell-based; details: Homo sapiens, SF-295, 72 h, read-out: IC50 cell proliferation SF295
How it was run: as §1

U373MG cells = experiment: CyQuant cell proliferation assay; assay type: cell-based; details: Homo sapiens, U373 MG, 72 h, read-out: IC50 cell proliferation U373MG
How it was run: as §1

MCF-7 cells = experiment: CyQuant cell proliferation assay; assay type: cell-based; details: Homo sapiens, MCF7, 72 h, read-out: IC50 cell proliferation MCF-7
How it was run: as §1

Stat1:Stat1 = molecular target: T1, Stat1:Stat1 (Mus musculus, UniProt P42225); experiment: Cell-free EMSA, EGF-stimulated NIH3T3/hEGFR nuclear extracts; assay type: biochemical; details: 5 μM, 30 min pre-incubation
T1 sequence (P42225 2-749 limits assumed): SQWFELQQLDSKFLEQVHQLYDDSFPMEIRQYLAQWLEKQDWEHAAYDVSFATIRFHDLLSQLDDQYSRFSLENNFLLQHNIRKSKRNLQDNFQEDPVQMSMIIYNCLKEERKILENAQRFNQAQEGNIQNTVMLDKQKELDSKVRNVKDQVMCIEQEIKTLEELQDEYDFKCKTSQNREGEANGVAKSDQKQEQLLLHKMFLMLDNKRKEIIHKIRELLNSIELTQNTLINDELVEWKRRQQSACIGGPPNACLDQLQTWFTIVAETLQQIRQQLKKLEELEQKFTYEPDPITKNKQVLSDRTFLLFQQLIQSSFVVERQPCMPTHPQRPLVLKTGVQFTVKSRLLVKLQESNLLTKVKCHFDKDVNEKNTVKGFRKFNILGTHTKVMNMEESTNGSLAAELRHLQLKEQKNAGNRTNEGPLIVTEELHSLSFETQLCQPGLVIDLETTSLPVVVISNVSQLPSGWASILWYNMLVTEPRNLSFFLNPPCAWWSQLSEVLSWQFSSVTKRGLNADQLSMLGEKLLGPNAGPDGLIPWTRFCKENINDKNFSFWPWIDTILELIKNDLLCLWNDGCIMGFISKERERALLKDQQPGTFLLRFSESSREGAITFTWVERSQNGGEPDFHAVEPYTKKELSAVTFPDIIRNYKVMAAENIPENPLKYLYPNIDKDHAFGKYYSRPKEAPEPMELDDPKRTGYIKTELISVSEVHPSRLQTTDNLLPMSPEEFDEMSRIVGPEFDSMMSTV
How it was run: (§2)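 Nuclear extracts from EGF-stimulated NIH3T3/hEGFR fibroblasts, containing active Stat1, Stat3 and Stat5, preincubated with 5 μM test compound for 30 min at room temperature. Then incubated 30 min with 32P-labelled probe before EMSA: hSIE (Stat1/Stat3 binding) or MGFe (bovine β-casein element; Stat1/Stat5 binding). STAT:DNA bands quantified as percent of control.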

Stat5:Stat5 = experiment: Cell-free EMSA, EGF-stimulated NIH3T3/hEGFR nuclear extracts, MGFe probe; assay type: biochemical, mouse; details: 5 μM, 30 min pre-incubation
How it was run: as §2

Structure (SMILES) | Stat3:Stat3/DNA-binding activity (complexation), cell-free EMSA (Stat3:Stat3) | effect on pStat3 in treated tumor cells (pYStat3) | activity against U251MG cell growth (U251MG cells) | effect on Stat3 DNA-binding activity in treated tumor cells (Stat3) | further results
C/C(=C\CO)C(=O)O[C@H]1C[C@@H](C)[C@]2(O)CC[C@](C)(/C=C3/OC(=O)C(CO)=C31)O2 [Compound 21] | only weakly inhibited | little impact | – | – | –
C=C(C)C(=O)O[C@H]1C[C@@H](C)[C@]2(O)CC[C@](C)(/C=C3/OC(=O)C(COC(C)=O)=C31)O2 [Compound 7] | diminished | strongly inhibited | – | strongly inhibited | IC50 (MDA-MB-231 cells; Homo sapiens, MDA-MB-231, 72 h, read-out: IC50 cell proliferation MDA-MB-231): 5.2 to 9.1 µM; IC50 (SF295 cells): 7.4 to 18.3 µM; IC50 (U373MG cells): 6.6 to 8.2 µM; IC50 (MCF-7 cells): 4.8 to 9.6 µM; effect on Stat1:Stat1 activity, cell-free EMSA (Stat1:Stat1): weak effects; effect on Stat5:Stat5 activity, cell-free EMSA (Stat5:Stat5): weak effects
C/C=C(\C)C(=O)O[C@H]1C[C@@H](C)[C@]2(O)CC[C@](C)(/C=C3/OC(=O)C(CO)=C31)O2 [Compound 8] | only weakly inhibited | little impact | – | – | –
C=C(C)C(=O)O[C@H]1C[C@@H](C)[C@]2(O)CC[C@](C)(/C=C3/OC(=O)C(CO)=C31)O2 [Compound 18] | only weakly inhibited | little impact | – | – | –
C/C=C(/C)C(=O)O[C@H]1C[C@@H](C)[C@]2(O)CC[C@](C)(/C=C3/OC(=O)C(CO)=C31)O2 [Compound 19] | only weakly inhibited | little impact | – | – | –
CCC(C)C(=O)OCC1=C2/C(=C\[C@@]3(C)CC[C@](O)(O3)[C@H](C)C[C@@H]2O)OC1=O (stereo partly drawn) [Compound 29] | moderate inhibitory effects | little effect | weakly-active or inactive | – | –
CCN1C(=O)C=CC1=O [NEM, N-ethylmaleimide, reference compound] | – | – | – | – | Stat3:Stat3/DNA complexation, dose-dependent (Stat3:Stat3; Fig. S3B): inhibits
C=C(C)C(=O)O[C@H]1C[C@@H](C)[C@]2(OC)CC[C@](C)(/C=C3/OC(=O)C(CO)=C31)O2 [Compound 28] | only weakly inhibited | little impact | – | – | –
C=C1C(=O)O[C@H]2[C@H]1CC/C(C)=C/CC[C@@]1(C)O[C@@H]21 [parthenolide, reference compound] | – | – | – | – | cell growth activity, control compounds (U251MG cells; panel of cell lines, Fig. S5E(i)): poorly-active or non-specific in activity; Stat3 activity in tumor cells, control compounds (pYStat3; Fig. S5E(ii)): did not inhibit
CC(C)=CCC/C(C)=C/C(=O)OCC1=C2/C(=C\[C@@]3(C)CC[C@](O)(O3)[C@H](C)C[C@@H]2O)OC1=O [Compound 31] | diminished | suppressed | retained or improved the inhibitory potency | suppressed | IC50 (U251MG cells): 1000 to 1200 nM; IC50 (Stat3): 500 to 2500 nM; effect on Stat1:Stat1 activity, cell-free EMSA (Stat1:Stat1): moderate effect
C[C@@H]1C[C@H](O)C2=C(COC(=O)/C=C/c3ccccc3)C(=O)O/C2=C/[C@@]2(C)CC[C@]1(O)O2 [Compound 30] | diminished | suppressed | retained or improved the inhibitory potency | suppressed | IC50 (U251MG cells): 1000 to 1200 nM; IC50 (Stat3): 500 to 2500 nM
C[C@@H]1C[C@H](O)C2=C(CO)C(=O)O/C2=C/[C@@]2(C)CC[C@]1(O)O2 [Compound 14] | only weakly inhibited | little impact | – | – | –

Further lines, with some results ahead:

Stat3:Stat3/DNA-binding activity (complexation), cell-free EMSA (Stat3:Stat3) | Structure (SMILES) | effect on pStat3 in treated tumor cells (pYStat3) | activity against U251MG cell growth (U251MG cells) | effect on Stat3 DNA-binding activity in treated tumor cells (Stat3) | further results
diminished | C[C@@H]1C[C@H](O)C2=C(COC(=O)/C=C/c3ccc(C(F)(F)F)cc3)C(=O)O/C2=C/[C@@]2(C)CC[C@]1(O)O2 [Compound 35] | – | retained or improved the inhibitory potency | – | –
diminished | C/C=C(\C)C(=O)OCC1=C2/C(=C\[C@@]3(C)CC[C@](OC)(O3)[C@H](C)C[C@@H]2OC(=O)/C(C)=C/C)OC1=O [Compound 39] | suppressed | retained or improved the inhibitory potency | suppressed | effect on MDA-MB-231 cell growth (MDA-MB-231 cells): strongly inhibited; IC50 (Stat3): 500 to 2500 nM
moderate inhibitory effects | C/C=C(\C)C(=O)O[C@H]1C[C@@H](C)[C@]2(OC)CC[C@](C)(/C=C3/OC(=O)C(COC(=O)/C=C/c4ccccc4)=C31)O2 [Compound 40] | – | retained or improved the inhibitory potency | – | effect on MDA-MB-231 cell growth (MDA-MB-231 cells): strongly inhibited
diminished | C[C@@H]1C[C@H](O)C2=C(COC(=O)/C=C/c3ccc(F)cc3)C(=O)O/C2=C/[C@@]2(C)CC[C@]1(O)O2 [Compound 34] | – | retained or improved the inhibitory potency | – | effect on MDA-MB-231 cell growth (MDA-MB-231 cells): strongly inhibited
diminished | CCCC(CCC)C(=O)OCC1=C2/C(=C\[C@@]3(C)CC[C@](O)(O3)[C@H](C)C[C@@H]2O)OC1=O [Compound 37] | – | retained or improved the inhibitory potency | – | effect on MDA-MB-231 cell growth (MDA-MB-231 cells): strongly inhibited
diminished | C[C@@H]1C[C@H](O)C2=C(COC(=O)CCc3ccccc3)C(=O)O/C2=C/[C@@]2(C)CC[C@]1(O)O2 [Compound 36] | suppressed | retained or improved the inhibitory potency | suppressed | IC50 (U251MG cells): 1000 to 1200 nM; IC50 (Stat3): 500 to 2500 nM
diminished | CC(C)=CCCC(C)CC(=O)OCC1=C2/C(=C\[C@@]3(C)CC[C@](O)(O3)[C@H](C)C[C@@H]2O)OC1=O (stereo partly drawn) [Compound 33] | suppressed | retained or improved the inhibitory potency | suppressed | IC50 (U251MG cells): 1000 to 1200 nM; IC50 (Stat3): 500 to 2500 nM
diminished | CC(C)=CC(=O)OCC1=C2/C(=C\[C@@]3(C)CC[C@](O)(O3)[C@H](C)C[C@@H]2O)OC1=O [Compound 32] | moderate effect | weakly-active or inactive | – | –
